# ChEMBL document CHEMBL2177013, “Synthesis and biological evaluation of tylophorine-derived dibenzoquinolines as orally active agents: exploration of the role of tylophorine e ring on biological activity” (J Med Chem, 2012)
# Activity calls are given as the source filed them. The calls are words filed in the database; no cut-off is given here.
# Test system: not listed separately
# Assay: Cmax in Sprague-Dawley rat at 3 mg/kg, po by HPLC-MS method
# Format: ADME, organism-based
# Design: dose 3 mg/kg, route oral
# Details: in vivo
# How it was run: (§1)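 Male rats (330−380 g, 9−10 weeks), jugular vein cannula implanted 1 day before, fasted. 3 mg/kg given iv or orally (n = 3) in DMA/PEG400 30/70 v/v. Blood (150 μL) drawn at 0, 2, 5 (iv only), 15, 30 min and 1, 2, 4, 6, 8, 12, 24 h; plasma analysed by HPLC-MS; noncompartmental analysis.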
row,Compound,Cmax
1,CCN1CCc2c(c3cc(OC)c(OC)cc3c3cc(OC)ccc23)C1,535 ng/mL

# Test system: not listed separately
# Assay: AUC (0 to infinity) in Sprague-Dawley rat at 3 mg/kg, iv by HPLC-MS method
# Format: ADME, organism-based
# Design: time infinity, dose 3 mg/kg, route intravenous
# Details: plasma
# How it was run: (§2)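 Male rats (330−380 g, 9−10 weeks old), jugular vein cannulated 1 day before dosing, fasted; 3 mg/kg iv or oral in DMA/PEG400 (30/70, v/v), n = 3. Blood (150 μL) drawn at 0, 2, 5 (iv only), 15, 30 min and 1, 2, 4, 6, 8, 12, 24 h, kept on ice; plasma analysed by HPLC-MS; noncompartmental analysis.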
row,Compound,AUC(0-inf)
1,CCN1CCc2c(c3cc(OC)c(OC)cc3c3cc(OC)ccc23)C1,2320 ng·h/mL

# Test system: not listed separately
# Assay: AUC (0 to infinity) in Sprague-Dawley rat at 3 mg/kg, po by HPLC-MS method
# Format: ADME, organism-based
# Design: dose 3 mg/kg, route oral, time infinity
# Details: plasma
# How it was run: as §2
row,Compound,AUC(0-inf)
1,CCN1CCc2c(c3cc(OC)c(OC)cc3c3cc(OC)ccc23)C1,2470 ng·h/mL

# Test system: RAW264.7
# Assay: Reduction in LPS/INFgamma-induced COX2 protein expression in mouse RAW264.7 cells incubated for 20 hrs by Western blotting
# Format: functional, cell-based
# Details: not given
# How it was run: (§3)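 LPS/IFNγ-stimulated RAW264.7 cells treated with compound for 20 h. iNOS, COX-2 and GAPDH detected by Western blot; representative of at least three independent experiments.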
row,Compound,Activity
1,CCN1CCc2c(c3cc(OC)c(OC)cc3c3cc(OC)ccc23)C1,Active

# Test system: HepG2
# Assay: Growth inhibition of human HepG2 cells
# Format: functional
# Details: not given
# How it was run: (§4)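 Cells seeded per well: NUGC-3 4500, HONE-1 6000, MCF-7 6500, NCI-H460 2500, HepG2 10000, A549 5000; A549 grown in RPMI 1640 with 2 g/L NaHCO₃, 2 mM L-glutamine and 10% FBS. GI₅₀ = concentration giving 50% growth inhibition, mean of at least three experiments each in duplicate. Paclitaxel served as positive control.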
row,Compound,GI50
1,CCN1CCc2c(c3cc(OC)c(OC)cc3c3cc(OC)ccc23)C1,660 nM

# Test system: A549
# Assay: Down regulation of cyclin A2 expression in human A549 cells incubated for 24 hrs by Western blotting
# Format: functional, cell-based
# Details: not given
row,Compound,Activity
1,CCN1CCc2c(c3cc(OC)c(OC)cc3c3cc(OC)ccc23)C1,Active

# Test system: not listed separately
# Assay: Clearance in Sprague-Dawley rat at 3 mg/kg, iv by HPLC-MS method
# Format: ADME, organism-based
# Design: dose 3 mg/kg, route intravenous
# Details: in vivo
# How it was run: as §1
row,Compound,clearance
1,CCN1CCc2c(c3cc(OC)c(OC)cc3c3cc(OC)ccc23)C1,20 mL/min/kg

# Test system: MCF7
# Assay: Down regulation of cyclin A2 expression in human MCF7 cells incubated for 24 hrs by Western blotting
# Format: functional, cell-based
# Details: not given
row,Compound,Activity
1,CCN1CCc2c(c3cc(OC)c(OC)cc3c3cc(OC)ccc23)C1,Active

# Test system: NCI-H460
# Assay: Down regulation of cyclin A2 expression in human NCI-H460 cells incubated for 24 hrs by Western blotting
# Format: functional, cell-based
# Details: not given
row,Compound,Activity
1,CCN1CCc2c(c3cc(OC)c(OC)cc3c3cc(OC)ccc23)C1,Active

# Test system: MCF7
# Assay: Growth inhibition of human MCF7 cells
# Format: functional
# Details: not given
# How it was run: as §4
row,Compound,GI50
1,CCN1CCc2c(c3cc(OC)c(OC)cc3c3cc(OC)ccc23)C1,370 nM

# Test system: NCI-H460
# Assay: Induction of c-Jun protein accumulation in human NCI-H460 cells incubated for 24 hrs by Western blotting
# Format: functional, cell-based
# Details: not given
row,Compound,Activity
1,CCN1CCc2c(c3cc(OC)c(OC)cc3c3cc(OC)ccc23)C1,Active

# Test system: Transmissible gastroenteritis virus
# Assay: Antiviral activity against Transmissible gastroenteritis virus infected in ST cells pre-treated 2 hrs before virus infection measured 6 hrs post virus infection by immunofluorescent assay
# Format: functional, organism-based
# Details: Alphacoronavirus 1, ST
# How it was run: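 ST cells, with or without 2 h compound pretreatment (10 concentrations), infected with TGEV at MOI 10. Immunofluorescence with anti-spike and anti-nucleocapsid antibodies at 6 hpi. EC50 from dose–response curves, mean of at least three experiments, each in duplicate.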
row,Compound,EC50
1,CCN1CCc2c(c3cc(OC)c(OC)cc3c3cc(OC)ccc23)C1,580 nM

# Test system: not listed separately
# Assay: Volume of distribution at steady state in Sprague-Dawley rat at 3 mg/kg, iv by HPLC-MS method
# Format: ADME, organism-based
# Design: dose 3 mg/kg, route intravenous
# Details: in vivo, read-out: Vdss
# How it was run: as §1
row,Compound,Vd
1,CCN1CCc2c(c3cc(OC)c(OC)cc3c3cc(OC)ccc23)C1,5.1 L/kg

# Test system: not listed separately
# Assay: Growth inhibition of human HONE1 cells
# Format: functional
# Details: not given
# How it was run: as §4
row,Compound,GI50
1,CCN1CCc2c(c3cc(OC)c(OC)cc3c3cc(OC)ccc23)C1,570 nM

# Test system: not listed separately
# Assay: Oral bioavailability in Sprague-Dawley rat at 3 mg/kg by HPLC-MS method
# Format: ADME, organism-based
# Details: in vivo
# How it was run: as §1
row,Compound,bioavailability
1,CCN1CCc2c(c3cc(OC)c(OC)cc3c3cc(OC)ccc23)C1,105%

# Test system: NUGC-3
# Assay: Growth inhibition of human NUGC3 cells
# Format: functional
# Details: not given
# How it was run: as §4
row,Compound,GI50
1,CCN1CCc2c(c3cc(OC)c(OC)cc3c3cc(OC)ccc23)C1,320 nM

# Test system: MCF7
# Assay: Induction of c-Jun protein accumulation in human MCF7 cells incubated for 24 hrs by Western blotting
# Format: functional, cell-based
# Details: not given
row,Compound,Activity
1,CCN1CCc2c(c3cc(OC)c(OC)cc3c3cc(OC)ccc23)C1,Active

# Test system: Transmissible gastroenteritis virus
# Assay: Antiviral activity against Transmissible gastroenteritis virus infected in ST cells assessed as reduction in N-protein expression pre-treated before virus infection measured 16 hrs post virus infection by Western blotting
# Format: functional, organism-based
# Details: not given
# How it was run: (§5)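 ST cells pretreated with compound, then infected with TGEV. Western blot for nucleocapsid (N) protein, caspase 3 (cleavage of procaspase 3) and GAPDH at 16 hpi. Representative of at least three independent experiments.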
row,Compound,Activity
1,CCN1CCc2c(c3cc(OC)c(OC)cc3c3cc(OC)ccc23)C1,Active

# Test system: A549
# Assay: Induction of c-Jun protein accumulation in human A549 cells incubated for 24 hrs by Western blotting
# Format: functional, cell-based
# Details: not given
row,Compound,Activity
1,CCN1CCc2c(c3cc(OC)c(OC)cc3c3cc(OC)ccc23)C1,Active

# Test system: not listed separately
# Assay: Tmax in Sprague-Dawley rat at 3 mg/kg, po by HPLC-MS method
# Format: ADME, organism-based
# Design: dose 3 mg/kg, route oral
# Details: in vivo
# How it was run: as §1
row,Compound,Tmax
1,CCN1CCc2c(c3cc(OC)c(OC)cc3c3cc(OC)ccc23)C1,0.3 h

# Test system: not listed separately
# Assay: Apparent elimination half life in Sprague-Dawley rat at 3 mg/kg, iv by HPLC-MS method
# Format: ADME, organism-based
# Design: dose 3 mg/kg, route intravenous
# Details: in vivo, read-out: betat1/2(app) (converted)
# How it was run: as §1
row,Compound,half-life
1,CCN1CCc2c(c3cc(OC)c(OC)cc3c3cc(OC)ccc23)C1,16 h

# Test system: not listed separately
# Assay: Apparent elimination half life in Sprague-Dawley rat at 3 mg/kg, po by HPLC-MS method
# Format: ADME, organism-based
# Design: dose 3 mg/kg, route oral
# Details: in vivo, read-out: betat1/2(app) (converted)
# How it was run: as §1
row,Compound,half-life
1,CCN1CCc2c(c3cc(OC)c(OC)cc3c3cc(OC)ccc23)C1,6.3 h

# Test system: RAW264.7
# Assay: Reduction in LPS/INFgamma-induced iNOS protein expression in mouse RAW264.7 cells incubated for 20 hrs by Western blotting
# Format: functional, cell-based
# Details: not given
# How it was run: as §3
row,Compound,Activity
1,CCN1CCc2c(c3cc(OC)c(OC)cc3c3cc(OC)ccc23)C1,Active

# Test system: NCI-H460
# Assay: Growth inhibition of human NCI-H460 cells
# Format: functional
# Details: not given
# How it was run: as §4
row,Compound,GI50
1,CCN1CCc2c(c3cc(OC)c(OC)cc3c3cc(OC)ccc23)C1,300 nM

# Test system: A549
# Assay: Growth inhibition of human A549 cells
# Format: functional
# Details: not given
# How it was run: as §4
row,Compound,GI50
1,CCN1CCc2c(c3cc(OC)c(OC)cc3c3cc(OC)ccc23)C1,400 nM

# Test system: Transmissible gastroenteritis virus
# Assay: Antiviral activity against Transmissible gastroenteritis virus infected in ST cells assessed as reduction in caspase-3 activation pre-treated before virus infection measured 16 hrs post virus infection by Western blotting
# Format: functional, organism-based
# Details: not given
# How it was run: as §5
row,Compound,Activity
1,CCN1CCc2c(c3cc(OC)c(OC)cc3c3cc(OC)ccc23)C1,Active
